Results from ChEMBL document CHEMBL1121917, “Structure--activity relationships in a broad-spectrum anthelmintic series. Acid chloride phenylhydrazones. 1. Aryl substitutions and chloride variations” (1981).

Assays:
[1] = organism: Mus musculus; test: Percent clearance of Nematospiroides dubius from mouse after oral treatment of 0.45 mg/mouse/day; format: functional
Procedure, shortened: (§1)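 Mice naturally carrying Syphacia obvelata were experimentally infected with Nematospiroides dubius and Hymenolepis nana, then grouped after a 2-week prepatency. Finely ground compound was suspended in aqueous 0.10% carboxymethylcellulose, 0.04% polysorbate 80 and 0.0042% polyparaben, and 0.1 mL was given orally by cannula once daily for 4 days to five mice. Necropsy followed 2 days later, scoring presence or absence of each parasite. Control clearance was subtracted from the treated clearance.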

[2] = organism: Mus musculus; test: Percent clearance of Hymenolepis nana from mouse after oral treatment of 0.45 mg/mouse/day; format: functional; procedure, shortened: as §1
[3] = tested on: Ovis aries; test: Percent reduction in Trichuris eggs per gram, after treatment with 200 mg/kg dose of compound perorally in sheep; format: functional, Egg; conditions: dose 100 mg/kg; route oral; in the assay text read “100 mg/kg” for “200 mg/kg”
Procedure, shortened: (§2)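 Naturally parasitized lambs, dosed orally either with a suspension by stomach tube or with finely ground compound in gelatin capsules by balling gun. Activity was scored by the clinical test method, meaning a significant fall in helminth egg counts after treatment.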

[4] = tested on: Ovis aries; test: Percent reduction in Haemonchus eggs per gram, after treatment with 200 mg/kg dose of compound perorally in sheep; format: functional, Egg; conditions: dose 100 mg/kg; route oral; in the assay text read “100 mg/kg” for “200 mg/kg”
Procedure, shortened: (§3)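 Naturally parasitized lambs were dosed orally at the stated mg/kg. Dosing was either as a suspension of finely ground compound by stomach tube, or as ground compound weighed into gelatin capsules and given by balling gun. Activity was scored by the clinical test method: the decrease in posttreatment helminth eggs per gram.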

[5] = tested on: Ovis aries; test: Percent reduction in Oesophagostomum eggs per gram, after treatment with 200 mg/kg dose of compound perorally in sheep; format: functional, Egg; conditions: dose 100 mg/kg; route oral; in the assay text read “100 mg/kg” for “200 mg/kg”; procedure, shortened: as §3
[6] = tested on: Ovis aries; test: Percent reduction in Nematodirus eggs per gram, after treatment with 200 mg/kg dose of compound perorally in sheep; format: functional, Egg; conditions: route oral; procedure, shortened: as §3
[7] = organism: Canis familiaris; test: Percent reduction in Uncinaria eggs per gram, after oral treatment of 100 mg/dog dose of compound in a single treatment; format: functional, Canis lupus familiaris, Egg
Procedure, shortened: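 Dogs naturally infected with Toxascaris leonina were experimentally infected with mixed Ancylostoma caninum and Uncinaria stenocephala larvae. Finely ground compound was given orally in gelatin capsules. Three egg count determinations were made before and three after treatment in each experiment.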

[8] = organism: Canis familiaris; test: Percent reduction in Ancylostoma eggs per gram, after oral treatment of 100 mg/dog dose of compound in a single treatment; format: functional, Canis lupus familiaris, Egg
Procedure, shortened: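 Dogs naturally infected with Toxascaris leonina were experimentally infected with mixed Ancylostoma caninum and Uncinaria stenocephala larvae. Finely ground compound was given orally in gelatin capsules. Fecal egg counts were taken three times before and three times after treatment, and activity was taken as the fall in egg counts.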

[9] = organism: Mus musculus; test: Percent clearance of Nematospiroides dubius from mouse after oral treatment of 7.5 mg/mouse/day; format: functional; procedure, shortened: as §1
[10] = tested on: Ovis aries; test: Percent reduction in Trichuris eggs per gram, after treatment with 100 mg/kg dose of compound perorally in sheep; format: functional, Egg; conditions: route oral; procedure, shortened: as §2
[11] = tested on: Ovis aries; test: Percent reduction in Haemonchus eggs per gram, after treatment with 100 mg/kg dose of compound perorally in sheep; format: functional, Egg; conditions: route oral
Procedure, shortened: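 Naturally parasitized lambs received compound orally, either as the aqueous suspension by stomach tube or as finely ground powder in gelatin capsules by balling gun. Activity was judged by the clinical test method, as a significant decrease in posttreatment helminth egg counts.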

[12] = tested on: Ovis aries; test: Percent reduction in Oesophagostomum eggs per gram, after treatment with 100 mg/kg dose of compound perorally in sheep; format: functional, Egg; conditions: route oral; procedure, shortened: as §3
[13] = tested on: Ovis aries; test: Percent reduction in Moniezia eggs per gram, after treatment with 100 mg/kg dose of compound perorally in sheep; format: functional, Egg; conditions: route oral; procedure, shortened: as §3
[14] = tested on: Ovis aries; test: Percent reduction in Trichostrongylus eggs per gram, after treatment with 100 mg/kg dose of compound perorally in sheep; format: functional, Egg; conditions: route oral; procedure, shortened: as §2
[15] = tested on: Ovis aries; test: Percent reduction in Nematodirus eggs per gram, after treatment with 100 mg/kg dose of compound perorally in sheep; format: functional, Egg; conditions: route oral; procedure, shortened: as §3
[16] = tested on: Ovis aries; test: Percent reduction in Ostertagia eggs per gram, after treatment with 100 mg/kg dose of compound perorally in sheep; format: functional, Egg; conditions: route oral; procedure, shortened: as §3
[17] = tested on: Ovis aries; test: Percent reduction in Strongyloides eggs per gram, after treatment with 100 mg/kg dose of compound perorally in sheep; format: functional, Egg; conditions: route oral; procedure, shortened: as §2

Cl/C(=N\Nc1ccccc1)c1ccccc1
Parasite_Clearance [1]: 100%
Parasite_Clearance [2]: 40%
Reduction [3]: 0%
Reduction [4]: 87%
Reduction [5]: 89%
Reduction [6]: 100%

O=[N+]([O-])c1ccc(N/N=C(\Cl)c2ccccc2)cc1
Reduction [7]: 0%
Reduction [8]: 0%
Parasite_Clearance [9]: 0%
Reduction [10]: 100%
Reduction [11]: 0%
Reduction [12]: 0%
Reduction [13]: 100%
Reduction [14]: 57%
Reduction [15]: 0%
Reduction [16]: 33%
Reduction [17]: 58%
